Screening data deposited in PubChem BioAssay by Johns Hopkins Ion Channel Center.
MrgX1 ag: agonists of human MrgX1 receptor, primary screen, HEK293 cells, Fluo-4 calcium flux | Mas-related G-protein coupled receptor member X1 (Homo sapiens), Q96LB2 | B-score at 10 µM | AID 588627, 2011 | Fluo-4 calcium fluorescence, agonist mode; stronger effect = higher value | 310,000 compounds, 0.44% hits;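 active = calcium response B-score plate-corrected fluorescence ratio at least 3 library SD, with starting fluorescence B-score inside 5 SD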
Target sequence (Q96LB2 whole entry, looked up): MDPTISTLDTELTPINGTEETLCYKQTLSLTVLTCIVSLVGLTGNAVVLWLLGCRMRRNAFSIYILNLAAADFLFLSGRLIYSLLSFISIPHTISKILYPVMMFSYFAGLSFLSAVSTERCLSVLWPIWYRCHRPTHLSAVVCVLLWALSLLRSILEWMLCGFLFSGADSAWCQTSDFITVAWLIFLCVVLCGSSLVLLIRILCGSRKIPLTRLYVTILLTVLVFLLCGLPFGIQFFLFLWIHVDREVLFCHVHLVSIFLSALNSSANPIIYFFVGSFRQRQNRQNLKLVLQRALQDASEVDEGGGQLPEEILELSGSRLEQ
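Material: HEK293 cells stably expressing human MrgX1 receptor | Quantity: 15,000 cells per well | Times: Cells plated overnight, dye loaded 0.5 h 37 °C, 0.5 h room temperature | Measured by: Kinetic Fluo-4 NW fluorescence of intracellular calcium | Control set: Positive and negative controls per plate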
RGS4 act: RGS4 potentiators or activators, primary screen, cell-based, HEK293 M3R inducible RGS4, calcium flux. carbachol calcium flux Fluo4; stronger effect = lower value. B-score at 10 µM. 310,000 compounds, 0.92% hits. AID 463111, 2010;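 active = B-score of the integrated calcium signal more than 4 SD below the library mean, with starting fluorescence not abnormally high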;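 also: negative B-score means reduced calcium response which marks RGS4 activation or potentiation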
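System – HEK293 FlpIn-TREx cells, stable M3R, doxycycline-inducible RGS4 · Reagent – ECmax carbachol challenge · Times – compound preincubation 20 min at room temperature before agonist · Technique – Fluo4 fluorescence kinetic imaging of calcium · Measure – B score of integrated Fluo4 ratio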
MrgX1 PAM: positive allosteric modulators of MrgX1, primary screen, HEK293 cells, Fluo-4 calcium flux. 310,000 compounds, 0.63% hits. B-score at 10 µM. FDSS; stronger effect = higher value;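 active = plate-corrected calcium response at least 3 library SD above typical, normal starting fluorescence, not activating the receptor alone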;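 also: compound read alongside a low EC10 to EC30 dose of BAM8-22 agonist; peak minus trough fluorescence over baseline measured at the second addition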
RGS4 block: RGS4 inhibitors, primary screen, cell-based, HEK293 M3R inducible RGS4, calcium flux | 310,000 compounds, 0.45% hits | B-score at 10 µM | Fluo-4 calcium flux; stronger effect = higher value; triggered by carbachol at its EC20 | AID 463165, 2010;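 active = B-score, a plate-corrected calcium signal, over three deviations above library mean, with baseline fluorescence within five deviations of library mean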;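 also: RGS4 expression induced by doxycycline in cells with stable M3 receptor; B-score is computed from the integrated fluorescence ratio over baseline after carbachol; higher B-score means a larger calcium signal and so more RGS4 inhibition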
MrgX1 antag: antagonists of human MrgX1 receptor, primary screen, HEK293 cells, Fluo-4 calcium flux. B-score at 10 µM. AID 588676, 2011. 310,000 compounds, 1.3% hits. BAM8-22 antagonism; stronger effect = lower value. Mas-related G-protein coupled receptor member X1 (Homo sapiens), Q96LB2;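 active = calcium-response B-score plate-corrected more than 3 library SD below zero, starting fluorescence within 5 deviations, no agonist response on first addition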;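 also: peak minus trough fluorescence over baseline after final BAM8-22 challenge near maximal dose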
RGS4 activ val: reduced carbachol calcium response, RGS4-induced M3R cells, confirmation, RGS4 activator project, cell-based, HEK293 M3R/RGS4 inducible, calcium flux, duplicate; shares compounds with RGS4 act; carbachol calcium flux Fluo4; inhibition, % at 10 µM; 1,100 compounds, 89% hits; AID 602282, 2012;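 active = inhibition above 3 SD of the buffer control wells, cut at about 41% in these data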;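 also: signal is the integrated peak-minus-minimum Fluo4 fluorescence over baseline ratio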
RGS4 act ctr: RGS4 activator counter-screen hit in non-induced cells. shares compounds with RGS4 act. HEK293 M3R non-induced RGS4, Fluo4 calcium flux; after carbachol challenge at its EC90. inhibition, % at 10 µM. 1,100 compounds, 82% hits. AID 602283;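 active = inhibition exceeding 3 SD of buffer-only control wells, cut at about 26% in these data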;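 also: percent drop in integrated peak-minus-baseline over baseline Fluo4 ratio after carbachol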
* marks the source's active call; other numbers are inactive results; i = inactive; . = no result shown; ! = not active in a repeat. A selection: hits, their analogues and other compounds. The true share with any hit is near 3.5%.

SMILES	MrgX1 ag	RGS4 act	MrgX1 PAM	RGS4 block	MrgX1 antag	RGS4 activ val	RGS4 act ctr
COc1ccc(C2(CNC(=O)Cc3ccccc3)CCCC2)cc1OC	i	-7.97*	i	i	i	0.0	0.0
COc1ccc(NS(=O)(=O)c2cn(C)cn2)cc1	i	i	i	i	i	.	.
CCCCS/C(=C(/C#N)C(N)=O)c1cc2c([nH]1)CCCC2	i	-8.19*	i	i	i	94.0*	92.3*
Cc1nn(-c2ccccc2)c(C)c1NC(=O)COC(=O)c1cccc(OC(F)F)c1	i	-8.37*	i	i	i	0.0	0.0
Cc1nc2cc(C)c(C)cc2s1	i	i	i	i	i	.	.
COc1ccc(CCN2C(=O)CSC2=Nc2ccc(C(C)C)cc2)cc1OC	i	-7.19*	i	i	i	.	.
Cc1ccc(C(C)C)c(Oc2cnccn2)c1	i	i	i	i	i	.	.
CC(=O)NCc1ccc(C(=O)CCl)s1	i	i	i	i	i	.	.
O=C(Nc1cccc(-c2csc(Nc3cccc(C(F)(F)F)c3)n2)c1)c1ccccc1	i	i	i	i	i	.	.
Cc1ccc(NS(=O)(=O)c2ccc(C(=O)N3CCC3)cc2)cc1	i	i	i	i	i	.	.
Cc1ccc(-c2nc3cc(N)ccc3o2)cc1	i	i	i	i	i	.	.
O=[N+]([O-])c1ccc(CNCc2cc(Cl)ccc2O)cc1	i	.	i	.	i	.	.
O=C(NC1CCCC1)c1cc2nc(-c3ccccc3)cc(-c3ccccc3)n2n1	i	-7.73*	i	i	i	81.5*	83.8*
O=c1c2c(nc3n1CCCCC3)-c1ccccc1CC21CCCC1	i	-11.3*	i	i	i	93.0*	94.3*
COc1ccc2cc(S(=O)(=O)N3CCOCC3)ccc2c1	i	i	i	i	i	.	.
CCCCn1c2ccc(F)cc2c2nnc(SCCN3CCCCC3)nc21	.	-7.78*	.	i	.	84.0*	34.8*
COc1ccc(CC(=O)Nc2ccccc2N2CCOCC2)cc1OC	i	i	i	i	i	.	.
CC(C)c1ccc(C(CC(=O)O)NC(=O)c2cccs2)cc1 (stereo not drawn)	i	i	i	i	i	.	.
Cc1cnc(NC(=O)C2=C(O)c3ccccc3S(=O)(=O)N2C)s1	i	-9.47*!	i	i	i	0.0	0.0
CN1CCN(C(=O)c2ccc(COc3ccc(C(C)(C)C)cc3)o2)CC1	i	-7.73*	i	i	i	89.5*	41.3*
O=C(NCc1ccc2c(c1)OCO2)c1ccc(N2C(=O)C3CCCCC3C2=O)cc1 (stereo not drawn)	i	i	i	i	i	.	.
COCCNC(=S)Nc1ccc2nc(N3CCOCC3)cc(C)c2c1	i	-11.4*	i	i	i	0.0	0.0
Cc1ccc(C(C)C)c(OCc2nn(CC(=O)c3ccc(OC(F)F)cc3)c3[n+]2CCCCC3)c1	i	i	i	i	-5.52*	.	.
CNc1ccc(C(O)(C(F)(F)F)C(F)(F)F)cc1C(O)(C(F)(F)F)C(F)(F)F	i	-8.15*	i	i	i	89.5*	68.8*
S=c1[nH]nc(-c2n[nH]c3c2CCC3)n1/N=C/C=C/c1ccco1	i	-9.08*	i	i	i	89.0*	57.8*
